The target of data set [1] is Excitatory amino acid transporter 3 (Homo sapiens) (UniProt P43005). The experiment in a line: Binding affinity to human EAAT3 expressed in HEK293 cells in FMP (FLPR) assay.
Substrate in data set [2]: N[C@@H](C[C@H](O)C(=O)O)C(=O)O
The experiment in a line: (§1) Binding affinity to human EAAT3 expressed in HEK293 cells in FMP (FLPR) assay. It counts as functional, cell-based. In short, it runs like this:
(§2)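 HEK293 cells stably expressing the human transporter, seeded on poly-D-lysine plates in DMEM with 10% dialyzed FBS and G-418 for 16–24 h. Cells washed in Krebs buffer (pH 7.4), then loaded with FMP dye for 30 min at 37 °C. Read at room temperature, excitation 530 nm and emission 560 nm, for up to 1 min after substrate addition. Non-substrate inhibitors were preincubated and tested against 30 μM Glu. Seven-concentration curves from maximal responses, duplicate, at least three times.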

Substrate in data set [3]: N[C@@H](CCC(=O)O)C(=O)O
The data set is described as §1. It counts as functional, cell-based. The method in brief:
as §2

Substrate in data set [4]: N[C@@H](C[C@H](O)C(=O)O)C(=O)O
The experiment in a line: (§3) Binding affinity to human EAAT1 expressed in HEK293 cells in FMP (FLPR) assay. The class given is functional, cell-based. In short, it runs like this: as §2

Substrate in data set [5]: C[C@H](C[C@H](N)C(=O)O)C(=O)O
The data set is described as §3. It counts as functional, cell-based. The method in brief:
as §2

Substrate in data set [6]: N[C@@H](CCC(=O)O)C(=O)O
The data set is described as §3. The class given is functional, cell-based. The method in brief:
as §2

Substrate in data set [7]: N[C@@H](C[C@@H](O)C(=O)O)C(=O)O
Described as §3. It counts as functional, cell-based. In short, it runs like this: as §2

As usually defined, the Km is the substrate concentration at which the rate is half of its maximum.

B1: Excitatory amino acid transporter 3 (Homo sapiens), P43005 (protein)
chain: MGKPARKGCEWKRFLKNNWVLLSTVAAVVLGITTGVLVREHSNLSTLEKFYFAFPGEILMRMLKLIILPLIISSMITGVAALDSNVSGKIGLRAVVYYFCTTLIAVILGIVLVVSIKPGVTQKVGEIARTGSTPEVSTVDAMLDLIRNMFPENLVQACFQQYKTKREEVKPPSDPEMNMTEESFTAVMTTAISKNKTKEYKIVGMYSDGINVLGLIVFCLVFGLVIGKMGEKGQILVDFFNALSDATMKIVQIIMCYMPLGILFLIAGKIIEVEDWEIFRKLGLYMATVLTGLAIHSIVILPLIYFIVVRKNPFRFAMGMAQALLTALMISSSSATLPVTFRCAEENNQVDKRITRFVLPVGATINMDGTALYEAVAAVFIAQLNDLDLGIGQIITISITATSASIGAAGVPQAGLVTMVIVLSAVGLPAEDVTLIIAVDWLLDRFRTMVNVLGDAFGTGIVEKLSKKELEQMDVSSEVNIVNPFALESTILDNEDSDTKKSYVNGGFAVDKSDTISFTQTSQF
On to B1, for which the values for the Km in data set [1], in data set [2] and in data set [3] were 1000 µM, 81 µM and 25 µM, respectively.

B2: Excitatory amino acid transporter 1 (Homo sapiens), P43003 (protein)
chain: MTKSNGEEPKMGGRMERFQQGVRKRTLLAKKKVQNITKEDVKSYLFRNAFVLLTVTAVIVGTILGFTLRPYRMSYREVKYFSFPGELLMRMLQMLVLPLIISSLVTGMAALDSKASGKMGMRAVVYYMTTTIIAVVIGIIIVIIIHPGKGTKENMHREGKIVRVTAADAFLDLIRNMFPPNLVEACFKQFKTNYEKRSFKVPIQANETLVGAVINNVSEAMETLTRITEELVPVPGSVNGVNALGLVVFSMCFGFVIGNMKEQGQALREFFDSLNEAIMRLVAVIMWYAPVGILFLIAGKIVEMEDMGVIGGQLAMYTVTVIVGLLIHAVIVLPLLYFLVTRKNPWVFIGGLLQALITALGTSSSSATLPITFKCLEENNGVDKRVTRFVLPVGATINMDGTALYEALAAIFIAQVNNFELNFGQIITISITATAASIGAAGIPQAGLVTMVIVLTSVGLPTDDITLIIAVDWFLDRLRTTTNVLGDSLGAGIVEHLSRHELKNRDVEMGNSVIEENEMKKPYQLIAQDNETEKPIDSETKM
For the protein B2, the Km in data set [4] was 140 µM; in data set [5], 13 µM; in data set [6], 9.2 µM; in data set [7], 1000 µM.

(Values after ChEMBL document CHEMBL1141219, “Chemoenzymatic synthesis of a series of 4-substituted glutamate analogues and pharmacological characterization at human glutamate transporters subtypes 1-3” (J Med Chem, 2005).)
